We go through 10 compounds from ChEMBL document CHEMBL2331494, “First synthesis and biological evaluation of indeno[2,1-e]pyrazolo[3,4-b]pyrazin-5-one and related derivatives” (2013).

The structures appear in SMILES notation. Converted amounts (≈) assume the structure as drawn.

Holding throughout (assay type): functional
The test system of assay [1] is Scopulariopsis brevicaulis. Briefly: Antifungal activity against Scopulariopsis brevicaulis AUMC 729 assessed as diameter of growth inhibition zone at 20 mg/ml at 28 degC after 7 days. As to conditions: AUMC 729, 168 h, read-out: DIZ. In outline:
(§1)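 Inocula: each fungus grown 7 days in Sabouraud's dextrose broth (30 ml per flask). Plates were 10 cm Petri dishes with 1 ml microbial suspension and 15 ml Sabouraud's dextrose agar each. Compound solutions were applied and the diameter of the growth inhibition zone was recorded.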

The subject of assay [2] is Escherichia coli. Briefly: Antibacterial activity against Escherichia coli AUMC B-53 assessed as diameter of growth inhibition zone at 20 mg/ml at 28 degC after 48 hrs. To be noted: AUMC B-53, 48 h, read-out: DIZ. In outline: (§2)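 Inocula: each bacterial strain grown 48 h in nutrient broth (30 ml per flask). For the assay, 1 ml microbial suspension and 15 ml nutrient agar were poured into each 10 cm Petri plate, compound solutions were applied, and the diameter of the inhibition zone was read.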

Assay [3] has as its system Bacillus cereus. Briefly: Antibacterial activity against Bacillus cereus AUMC B-52 assessed as diameter of growth inhibition zone at 20 mg/ml at 28 degC after 48 hrs. To be noted: AUMC B-52, 48 h, read-out: DIZ. In outline:
as §2

For assay [4], the system named is Staphylococcus aureus. Briefly: Antibacterial activity against Staphylococcus aureus AUMC B-54 assessed as diameter of growth inhibition zone at 20 mg/ml at 28 degC after 48 hrs. As to conditions: AUMC B-54, 48 h, read-out: DIZ. In outline:
as §2

Assay [5] concerns Aspergillus flavus. Briefly: Antifungal activity against Aspergillus flavus AUMC 1276 assessed as diameter of growth inhibition zone at 20 mg/ml at 28 degC after 7 days. As to conditions: AUMC 1276, 168 h, read-out: DIZ. In outline:
as §1

The subject of assay [6] is Geotrichum candidum. Briefly: Antifungal activity against Geotrichum candidum AUMC 226 assessed as diameter of growth inhibition zone at 20 mg/ml at 28 degC after 7 days. To be noted: AUMC 226, 168 h, read-out: DIZ. In outline: as §1
In assay [7] the test system is Serratia marcescens. Briefly: Antibacterial activity against Serratia marcescens AUMC B-55 assessed as diameter of growth inhibition zone at 20 mg/ml at 28 degC after 48 hrs. To be noted: AUMC B-55, 48 h, read-out: DIZ. In outline:
as §2

Assay [8] relates to Trichophyton rubrum. Briefly: Antifungal activity against Trichophyton rubrum AUMC 1804 assessed as diameter of growth inhibition zone at 20 mg/ml at 28 degC after 7 days. To be noted: AUMC 1804, 168 h, read-out: DIZ. In outline: as §1
Assay [9] has as its system Micrococcus luteus. Briefly: Antibacterial activity against Micrococcus luteus AUMC B-112 assessed as diameter of growth inhibition zone at 20 mg/ml at 28 degC after 48 hrs. As to conditions: AUMC B-112, 48 h, read-out: DIZ. In outline: as §2
For assay [10], the system named is Pseudomonas aeruginosa. Briefly: Antibacterial activity against Pseudomonas aeruginosa AUMC B-73 g assessed as diameter of growth inhibition zone at 20 mg/ml at 28 degC after 48 hrs. As to conditions: read-out: DIZ. In outline: as §2
Assay [11] has as its system Candida albicans. Briefly: Antifungal activity against Candida albicans AUMC 418 assessed as diameter of growth inhibition zone at 20 mg/ml at 28 degC after 7 days. To be noted: AUMC 418, 168 h, read-out: DIZ. In outline: as §1
The subject of assay [12] is Fusarium oxysporum. Briefly: Antifungal activity against Fusarium oxysporum AUMC 5119 assessed as diameter of growth inhibition zone at 20 mg/ml at 28 degC after 7 days. To be noted: AUMC 5119, 168 h, read-out: DIZ. In outline: as §1
Assay [13] concerns Trichophyton rubrum. Briefly: Antifungal activity against Trichophyton rubrum AUMC 1804 assessed as growth inhibition at 28 degC after 7 days. As to conditions: for MIC: Trichophyton rubrum, AUMC 1804, 168 h.
Assay [14] deals with Aspergillus flavus. Briefly: Antifungal activity against Aspergillus flavus AUMC 3214 assessed as growth inhibition at 28 degC after 7 days. To be noted: for MIC: Aspergillus flavus, AUMC 3214, 168 h.

In general, MIC refers to the smallest concentration in the dilution series that meets the test's criterion for growth inhibition.

Turning to `Cc1nn(-c2ccccc2)c2nc3c(nc12)/C(=N/N)c1ccccc1-3`, the zone of inhibition at 20000 µg/mL in [1] worked out at 0 mm; in assay [2], 8 mm; in [3], 0 mm; in assay [4], 8 mm; in assay [5], 0 mm; in assay [6], 0 mm. Also, the zone of inhibition at 20000 µg/mL in assay [7], in assay [8], in [9], in assay [10], in [11] and in assay [12] was 0 mm in each case.
Take `Cc1nn(-c2ccccc2)c2nc3c(nc12)/C(=N/N=C1/NC(=O)CS1)c1ccccc1-3`: the zone of inhibition at 20000 µg/mL in [1] was 0 mm; in assay [2] it was 8 mm; in assay [3], 0 mm; in [4] it was 10 mm; in [5] it was 12 mm; in assay [6], 10 mm. Besides, the zone of inhibition at 20000 µg/mL in assay [7] came to 0 mm; in assay [8] it was 26 mm; in assay [9] it was 0 mm; in assay [10], 8 mm; in assay [11], 0 mm; in assay [12], 0 mm. Also, the “diameter of the inhibition zone (DIZ)” value came out at 12 mm in assay [13] and 10 mm in [14]. Further, the MIC came out at 600 µg/mL (≈ 1410 µM) in assay [13] and 5000 µg/mL (≈ 11800 µM) in assay [14].
Consider `Cc1nn(-c2ccccc2)c2nc3c(nc12)/C(=N/N=c1/[nH]c(-c2ccccc2)cs1)c1ccccc1-3`, for which the zone of inhibition at 20000 µg/mL in [1] was 0 mm; in assay [2], 8 mm; in [3], 0 mm; in assay [4], 10 mm; in [5], 16 mm; in [6], 10 mm. For the same compound, the zone of inhibition at 20000 µg/mL in [7] stood at 0 mm; in [8] it was 30 mm; in assay [9] it was 0 mm; in assay [10], 0 mm; in assay [11], 0 mm; in assay [12], 0 mm. The entries for the “diameter of the inhibition zone (DIZ)” value in assay [13] and in assay [14] were 14 mm and 12 mm, respectively. Also, the MIC in assay [13] was determined as 300 µg/mL (≈ 618 µM); in [14] it was 2500 µg/mL (≈ 5150 µM).
On to `Cc1nn(-c2ccccc2)c2nc3c(nc12)Cc1ccccc1-3`, for which the zone of inhibition at 20000 µg/mL stood at 0 mm in [1]; 0 mm in [2]; 0 mm in [3]; 8 mm in [4]; 0 mm in assay [5]; 0 mm in assay [6]. The zone of inhibition at 20000 µg/mL in assay [7], in assay [8], in assay [9], in assay [10], in assay [11] and in [12] was 0 mm each time.
`Cc1nn(-c2ccccc2)c2nc3c(nc12)/C(=C/c1ccccc1Cl)c1ccccc1-3`: the zone of inhibition at 20000 µg/mL came to 0 mm in assay [1]; 8 mm in assay [2]; 0 mm in assay [3]; 10 mm in assay [4]; 9 mm in assay [5]; 0 mm in [6]. The zone of inhibition at 20000 µg/mL in assay [7] came out at 0 mm; in assay [8] it was 26 mm; in assay [9], 0 mm; in assay [10], 8 mm; in assay [11], 0 mm; in assay [12], 0 mm. The “diameter of the inhibition zone (DIZ)” value came out at 10 mm in [13] and 9 mm in assay [14]. The MIC in assay [13] was found to be 600 µg/mL (≈ 1430 µM); in assay [14] it was 20000 µg/mL (≈ 47500 µM).
Turning to `Cc1nn(-c2ccccc2)c2nc3c(nc12)C(=O)c1ccccc1-3`, the zone of inhibition at 20000 µg/mL was determined as 0 mm in [1]; 10 mm in assay [2]; 0 mm in assay [3]; 8 mm in assay [4]; 0 mm in assay [5]; 0 mm in assay [6]. Besides, the zone of inhibition at 20000 µg/mL in assay [7], in assay [8], in assay [9], in assay [10], in assay [11] and in assay [12] was 0 mm throughout.
Take `CCOC(=O)/C(C#N)=C1\c2ccccc2-c2nc3c(nc21)c(C)nn3-c1ccccc1`: the zone of inhibition at 20000 µg/mL in [1] was determined as 0 mm; in [2], 8 mm; in assay [3], 0 mm; in assay [4], 8 mm; in assay [5] it was 0 mm; in assay [6], 0 mm. Also, the zone of inhibition at 20000 µg/mL in assay [7] turned out to be 0 mm; in assay [8], 0 mm; in [9] it was 0 mm; in [10] it was 8 mm; in assay [11] it was 10 mm; in assay [12] it was 0 mm.
As to `Cc1nn(-c2ccccc2)c2nc3c(nc12)/C(=N\O)c1ccccc1-3`, the zone of inhibition at 20000 µg/mL in [1] worked out at 0 mm; in [2], 0 mm; in assay [3], 0 mm; in assay [4] it was 8 mm; in [5] it was 0 mm; in assay [6], 0 mm. The zone of inhibition at 20000 µg/mL in assay [7] stood at 0 mm; in [8], 0 mm; in assay [9] it was 0 mm; in assay [10] it was 8 mm; in [11], 0 mm; in assay [12], 0 mm.
In the case of `O=C(N[C@H](CO)[C@H](O)c1ccc([N+](=O)[O-])cc1)C(Cl)Cl` [CHLORAMPHENICOL], the zone of inhibition at 20000 µg/mL was 18 mm in [2]; 22 mm in assay [3]; 18 mm in assay [4]; 20 mm in assay [7]; 20 mm in assay [9]; 18 mm in assay [10].
Consider `Clc1ccccc1C(c1ccccc1)(c1ccccc1)n1ccnc1` [CLOTRIMAZOLE], for which the zone of inhibition at 20000 µg/mL in assay [1] worked out at 28 mm; in assay [5], 44 mm; in assay [6] it was 26 mm; in assay [8], 36 mm; in [11] it was 24 mm; in [12], 20 mm. The “diameter of the inhibition zone (DIZ)” value came out at 35 mm in assay [13] and 15 mm in assay [14]. Moreover, the MIC is 80 µg/mL (≈ 232 µM) in assay [13] and 150 µg/mL (≈ 435 µM) in assay [14].
